≈ marks a conversion by molar mass, not a printed value.
Tests used:
[1] = molecular target: T1, Cholecystokinin receptor type A (Rattus norvegicus, UniProt P30551); test: Displacement of [3H]CCK8 from rat pancreas CCK1 receptor at by liquid scintillation counting
T1 sequence (P30551 whole entry): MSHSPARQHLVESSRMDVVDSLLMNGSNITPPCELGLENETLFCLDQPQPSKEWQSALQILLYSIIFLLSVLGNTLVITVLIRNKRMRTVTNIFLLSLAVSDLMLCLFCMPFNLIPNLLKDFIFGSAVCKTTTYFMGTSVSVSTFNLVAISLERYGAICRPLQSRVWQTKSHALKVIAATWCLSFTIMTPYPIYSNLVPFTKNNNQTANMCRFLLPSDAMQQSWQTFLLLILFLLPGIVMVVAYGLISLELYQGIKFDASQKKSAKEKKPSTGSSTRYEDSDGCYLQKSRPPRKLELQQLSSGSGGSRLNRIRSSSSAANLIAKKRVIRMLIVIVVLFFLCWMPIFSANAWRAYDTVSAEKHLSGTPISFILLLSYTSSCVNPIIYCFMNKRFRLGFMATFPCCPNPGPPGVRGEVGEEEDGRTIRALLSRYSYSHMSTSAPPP
In short: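 Rat pancreas membranes incubated at 37 °C with [³H]-CCK8s at 0.2 nM; nonspecific binding defined with L-364,718. Bound and free ligand separated by filtration over GF/C filters, then counted by liquid scintillation. Ki calculated using Bmax and KD from separate saturation binding isotherms.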

[2] = Selectivity ratio of pKi for guinea pig brain CCK2 receptor to pKi for rat pancreas CCK1
In short: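 Radioligand displacement binding to guinea pig brain membranes (CCK2, incubated at 25 °C) and rat pancreas membranes (CCK1, incubated at 37 °C) with 0.2 nM [³H]-CCK8s. Non-specific binding was defined with L-365,260 (CCK2) or L-364,718 (CCK1). Bound ligand was separated by GF/C filtration and counted by liquid scintillation. Ki values were derived for each subtype, with KD and Bmax taken from separate saturation isotherms.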

[3] = Displacement of [3H]CCK8 from guinea pig brain CCK2 receptor by liquid scintillation counting; design: species or system Cavia porcellus
In short: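 Guinea pig brain membranes incubated at 25 °C with [³H]-CCK8s at 0.2 nM; nonspecific binding defined with L-365,260. Bound and free ligand separated by filtration over GF/C filters, then counted by liquid scintillation. Ki calculated using Bmax and KD from separate saturation binding isotherms.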

[4] = Solubility of the compound at pH 2.4; type: physicochemical; details: buffer

## COc1ccc(NC(=O)NC2C(=O)N(CCC(C)C)c3ccccc3N(CCN3CCOCC3)C2=O)c(C)c1 (racemic)
[1]
  Ki: 6610 nM
[2]
  Ki selectivity ratio (CCK1 Ki / CCK2 Ki): 229
[3]
  pKi: 7.54

## CCN(CC)CCN1C(=O)C(NC(=O)Nc2ccccc2)C(=O)N(CC2CCCCC2)c2ccccc21 (racemic) [listing 1 of 2 here]
[1]
  Ki: 1510 nM
[3]
  pKi: 8.99

## CC(C)CCN1C(=O)C(NC(=O)Nc2ccc(Cl)cc2)C(=O)N(CCN2CCOCC2)c2ccccc21 (racemic)
[1]
  Ki: 1020 nM
[2]
  Ki selectivity ratio (CCK1 Ki / CCK2 Ki): 525
[3]
  pKi: 8.71

## Cc1cccc(NC(=O)NC2C(=O)N(CCC(C)C)c3ccccc3N(CCN3CCOCC3)C2=O)c1 (racemic)
[1]
  Ki: 275 nM
[2]
  Ki selectivity ratio (CCK1 Ki / CCK2 Ki): 372
[3]
  pKi: 9.11

## CC(C)CCN1C(=O)C(NC(=O)Nc2ccc(C(F)(F)F)cc2)C(=O)N(CCN2CCOCC2)c2ccccc21 (racemic)
[1]
  Ki: 1480 nM
[2]
  Ki selectivity ratio (CCK1 Ki / CCK2 Ki): 407
[3]
  pKi: 8.44

## CC(C)CCN1C(=O)C(NC(=O)Nc2ccc(Br)cc2)C(=O)N(CCN2CCOCC2)c2ccccc21 (racemic)
[1]
  Ki: 1070 nM
[2]
  Ki selectivity ratio (CCK1 Ki / CCK2 Ki): 295
[3]
  pKi: 8.44

## CC(C)CCN1C(=O)C(NC(=O)Nc2ccc(F)cc2)C(=O)N(CCN2CCOCC2)c2ccccc21 (racemic)
[1]
  Ki: 1450 nM
[2]
  Ki selectivity ratio (CCK1 Ki / CCK2 Ki): 363
[3]
  pKi: 8.4

## CCOc1ccc(NC(=O)NC2C(=O)N(CCC(C)C)c3ccccc3N(CCN3CCOCC3)C2=O)cc1 (racemic)
[1]
  Ki: > 10000 nM
[2]
  Ki selectivity ratio (CCK1 Ki / CCK2 Ki): 148
[3]
  pKi: 7.17

## Cc1cc(Br)ccc1NC(=O)NC1C(=O)N(CCC(C)C)c2ccccc2N(CCN2CCOCC2)C1=O (racemic)
[1]
  Ki: 537 nM
[2]
  Ki selectivity ratio (CCK1 Ki / CCK2 Ki): 38
[3]
  pKi: 7.85

## CC(C)CCN1C(=O)C(NC(=O)Nc2ccccc2C(C)C)C(=O)N(CCN2CCOCC2)c2ccccc21 (racemic)
[1]
  Ki: > 10000 nM
[2]
  Ki selectivity ratio (CCK1 Ki / CCK2 Ki): 78
[3]
  pKi: 6.89

## Cc1cccc(Cl)c1NC(=O)NC1C(=O)N(CCC(C)C)c2ccccc2N(CCN2CCOCC2)C1=O (racemic)
[1]
  Ki: 5130 nM
[2]
  Ki selectivity ratio (CCK1 Ki / CCK2 Ki): 44
[3]
  pKi: 6.93

## COc1ccc(NC(=O)NC2C(=O)N(CCC(C)C)c3ccccc3N(CCN3CCOCC3)C2=O)cc1 (racemic)
[1]
  Ki: 5130 nM
[2]
  Ki selectivity ratio (CCK1 Ki / CCK2 Ki): 646
[3]
  pKi: 8.1

## CC(C)CCN1C(=O)C(NC(=O)Nc2ccccc2)C(=O)N(CCN2CCCCC2)c2ccccc21 (racemic)
[1]
  Ki: 2040 nM
[2]
  Ki selectivity ratio (CCK1 Ki / CCK2 Ki): 302
[3]
  pKi: 8.17

## COc1ccc(NC(=O)NC2C(=O)N(CCC(C)C)c3ccccc3N(CCN(C)C)C2=O)cc1 (racemic)
[1]
  Ki: 17400 nM
[2]
  Ki selectivity ratio (CCK1 Ki / CCK2 Ki): 1550
[3]
  pKi: 7.95

## O=C(Nc1ccccc1)NC1C(=O)N(CCN2CCOCC2)c2ccccc2N(CC2CCCCC2)C1=O (racemic)
[1]
  Ki: 347 nM
[2]
  Ki selectivity ratio (CCK1 Ki / CCK2 Ki): 126
[3]
  pKi: 8.56

## Cc1cccc(NC(=O)NC2C(=O)N(CCN3CCOCC3)c3ccccc3N(CC3CCCCC3)C2=O)c1 (racemic)
[1]
  Ki: 174 nM
[2]
  Ki selectivity ratio (CCK1 Ki / CCK2 Ki): 316
[3]
  pKi: 9.26

## O=C(Nc1ccccc1)NC1C(=O)N(CCN2CCOCC2)c2cc(F)ccc2N(CC23CC4CC(CC(C4)C2)C3)C1=O (racemic) [listing 1 of 2 here]
[1]
  Ki: 2630 nM
[3]
  pKi: 8.36
[4]
  solubility: 360 µg/mL (≈ 610 µM)

## O=C(Nc1ccc(F)cc1)NC1C(=O)N(CCN2CCOCC2)c2ccccc2N(CC23CC4CC(CC(C4)C2)C3)C1=O (racemic) [listing 1 of 2 here]
[1]
  Ki: 1410 nM
[3]
  pKi: 8.66
[4]; read-out: solubility
  solubility: 20 µg/mL (≈ 33.9 µM)

## O=C(Nc1ccccc1)NC1C(=O)N(CCN2CCCC2)c2ccccc2N(CC23CC4CC(CC(C4)C2)C3)C1=O (racemic)
[1]
  Ki: 9550 nM
[2]
  Ki selectivity ratio (CCK1 Ki / CCK2 Ki): 9120
[3]
  pKi: 8.98

## CN(C)CCCN1C(=O)C(NC(=O)Nc2ccccc2)C(=O)N(CC23CC4CC(CC(C4)C2)C3)c2ccccc21 (racemic)
[1]
  Ki: 20400 nM
[2]
  Ki selectivity ratio (CCK1 Ki / CCK2 Ki): 5620
[3]
  pKi: 8.44

## CCN(CC)CCN1C(=O)C(NC(=O)Nc2ccc(F)cc2)C(=O)N(CC23CC4CC(CC(C4)C2)C3)c2ccccc21 (racemic)
[1]
  Ki: 1660 nM
[2]
  Ki selectivity ratio (CCK1 Ki / CCK2 Ki): 851
[3]
  pKi: 8.71

## CCN(CC)CCN1C(=O)C(NC(=O)Nc2ccccc2)C(=O)N(CC2CCCCC2)c2ccccc21 (racemic) [listing 2 of 2 here]
[2]
  Ki selectivity ratio (CCK1 Ki / CCK2 Ki): 1480

## O=C(Nc1ccc(F)cc1)NC1C(=O)N(CCN2CCOCC2)c2ccccc2N(CC23CC4CC(CC(C4)C2)C3)C1=O (racemic) [listing 2 of 2 here]
[2]
  Ki selectivity ratio (CCK1 Ki / CCK2 Ki): 646

## O=C(Nc1ccccc1)NC1C(=O)N(CCN2CCOCC2)c2cc(F)ccc2N(CC23CC4CC(CC(C4)C2)C3)C1=O (racemic) [listing 2 of 2 here]
[2]
  Ki selectivity ratio (CCK1 Ki / CCK2 Ki): 603

## O=C(Nc1ccccc1)NC1C(=O)N(CCN2CCOCC2)c2ccccc2N(CC23CC4CC(CC(C4)C2)C3)C1=O (racemic)
[2]
  Ki selectivity ratio (CCK1 Ki / CCK2 Ki): 3550

## O=C(Nc1ccccc1)NC1C(=O)N(CCN2CCOCC2)c2cc(F)ccc2N(CC23CC4CC(CC(C4)C2)C3)C1=O (single isomer, unassigned; (+)) [listing 1 of 2 here]
[1]
  Ki: 2240 nM
[3]
  pKi: 7.31

## O=C(Nc1ccc(F)cc1)NC1C(=O)N(CCN2CCOCC2)c2ccccc2N(CC23CC4CC(CC(C4)C2)C3)C1=O (single isomer, unassigned; (+)) [listing 1 of 2 here]
[1]
  Ki: 2570 nM
[3]
  pKi: 7.85

## O=C(Nc1ccc(F)cc1)NC1C(=O)N(CCN2CCOCC2)c2ccccc2N(CC23CC4CC(CC(C4)C2)C3)C1=O (single isomer, unassigned; (+)) [listing 2 of 2 here]
[2]
  Ki selectivity ratio (CCK1 Ki / CCK2 Ki): 182

## O=C(Nc1ccccc1)NC1C(=O)N(CCN2CCOCC2)c2cc(F)ccc2N(CC23CC4CC(CC(C4)C2)C3)C1=O (single isomer, unassigned; (+)) [listing 2 of 2 here]
[2]
  Ki selectivity ratio (CCK1 Ki / CCK2 Ki): 46

## O=C(Nc1ccc(F)cc1)NC1C(=O)N(CCN2CCOCC2)c2ccccc2N(CC23CC4CC(CC(C4)C2)C3)C1=O (single isomer, unassigned; (-)) [listing 1 of 2 here]
[1]
  Ki: 1020 nM
[3]
  pKi: 9.45
[4]
  solubility: 20 µg/mL (≈ 33.9 µM)

## O=C(Nc1ccc(F)cc1)NC1C(=O)N(CCN2CCOCC2)c2ccccc2N(CC23CC4CC(CC(C4)C2)C3)C1=O (single isomer, unassigned; (-)) [listing 2 of 2 here]
[2]
  Ki selectivity ratio (CCK1 Ki / CCK2 Ki): 2880

## O=C(Nc1ccccc1)NC1C(=O)N(CCN2CCOCC2)c2cc(F)ccc2N(CC23CC4CC(CC(C4)C2)C3)C1=O (single isomer, unassigned; (-))
[2]
  Ki selectivity ratio (CCK1 Ki / CCK2 Ki): 1020

## O=C(Nc1ccccc1)NC1C(=O)N(CCN2CCOCC2)c2ccccc2N(CC23CC4CC(CC(C4)C2)C3)C1=O (single isomer, unassigned; (-))
[2]
  Ki selectivity ratio (CCK1 Ki / CCK2 Ki): 8910

## CCN(CC)CCN1C(=O)C(NC(=O)Nc2ccccc2)C(=O)N(CC2CCCCC2)c2ccccc21 (single isomer, unassigned; isomer 1) [listing 1 of 2 here]
[1]
  Ki: 2690 nM
[3]
  pKi: 8.23

## CCN(CC)CCN1C(=O)C(NC(=O)Nc2ccccc2)C(=O)N(CC2CCCCC2)c2ccccc21 (single isomer, unassigned; isomer 1) [listing 2 of 2 here]
[2]
  Ki selectivity ratio (CCK1 Ki / CCK2 Ki): 457

## CCN(CC)CCN1C(=O)C(NC(=O)Nc2ccccc2)C(=O)N(CC2CCCCC2)c2ccccc21 (stereo in doubt) [listing 1 of 2 here]
[1]
  Ki: 468 nM
[3]
  pKi: 9.4

## CCN(CC)CCN1C(=O)C(NC(=O)Nc2ccccc2)C(=O)N(CC2CCCCC2)c2ccccc21 (stereo in doubt) [listing 2 of 2 here]
[2]
  Ki selectivity ratio (CCK1 Ki / CCK2 Ki): 1180

## O=C(Nc1ccccc1)NC1C(=O)N(CCN2CCOCC2)c2ccccc2N(CC23CC4CC(CC(C4)C2)C3)C1=O (stereo in doubt; 55) [listing 1 of 2 here]
[1]
  Ki: 1580 nM
[3]
  pKi: 8.03

## O=C(Nc1ccccc1)NC1C(=O)N(CCN2CCOCC2)c2ccccc2N(CC23CC4CC(CC(C4)C2)C3)C1=O (stereo in doubt; 55) [listing 2 of 2 here]
[2]
  Ki selectivity ratio (CCK1 Ki / CCK2 Ki): 170

— ChEMBL document CHEMBL1806366, “Synthesis and structure-activity relationship of new 1,5-dialkyl-1,5-benzodiazepines as cholecystokinin-2 receptor antagonists” (Bioorg Med Chem, 2011)
